The values below come from ChEMBL document CHEMBL4270668, “Design, Synthesis, Molecular Dynamics Simulation, and Functional Evaluation of a Novel Series of 26RFa Peptide Analogues Containing a Mono- or Polyalkyl Guanidino Arginine Derivative” (J Med Chem, 2018).

Starred links: 1 amine or outer side, 2 acyl side, 3 side chain; linkers in the order of their positions; H or OH if unused. Non-standard residues stand in square brackets, D forms with d. Residues, ends and D or L forms follow the SMILES beside them. X14 = CCN(CC)C(=N)NCCCC[C@H](N[*:1])C(=O)[*:2]; X16 = CC(C)CNC(=N)NCCC[C@H](N[*:1])C(=O)[*:2]; X18 = C/N=C(/NCC[C@H](N[*:1])C(=O)[*:2])N(C)C; X24 = N=C(NCCCC[C@H](N[*:1])C(=O)[*:2])N1CCC1; X17 = CC(C)CNC(=N)NCC[C@H](N[*:1])C(=O)[*:2]; X19 = C/N=C(\NC)NCCCC[C@H](N[*:1])C(=O)[*:2]; X21 = CCN(C)C(=N)NCCC[C@H](N[*:1])C(=O)[*:2]; X13 = C/N=C(\NC)NCC[C@H](N[*:1])C(=O)[*:2]; X20 = CCNC(=N)NCCCC[C@H](N[*:1])C(=O)[*:2]; X23 = CN(C)C(=N)NCC[C@H](N[*:1])C(=O)[*:2]; X22 = CCCNC(=N)NCC[C@H](N[*:1])C(=O)[*:2]; X15 = CCNC(=N)NCC[C@H](N[*:1])C(=O)[*:2]; Arg(Me) = CNC(=N)NCCC[C@H](N)C(=O)O; hArg = N=C(N)NCCCC[C@H](N)C(=O)O

In assay [1] the target is T1, Pyroglutamylated RF-amide peptide receptor (Homo sapiens, UniProt Q96P65).
T1 sequence (Q96P65 whole entry): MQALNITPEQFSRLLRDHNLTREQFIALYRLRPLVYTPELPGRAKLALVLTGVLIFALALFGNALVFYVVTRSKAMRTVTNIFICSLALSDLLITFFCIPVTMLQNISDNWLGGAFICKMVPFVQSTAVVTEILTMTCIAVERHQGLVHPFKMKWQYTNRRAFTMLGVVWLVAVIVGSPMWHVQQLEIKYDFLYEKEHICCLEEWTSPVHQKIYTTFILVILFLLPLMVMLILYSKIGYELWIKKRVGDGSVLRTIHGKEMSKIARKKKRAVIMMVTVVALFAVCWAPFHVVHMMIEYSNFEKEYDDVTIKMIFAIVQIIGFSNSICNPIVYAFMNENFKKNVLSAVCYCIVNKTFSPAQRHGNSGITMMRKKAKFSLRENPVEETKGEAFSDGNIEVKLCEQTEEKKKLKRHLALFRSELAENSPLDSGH
Description: Agonist activity at human QRFPR expressed in CHO cells co-expressing Galpha16 assessed as increase Ca2+ mobilization after 3 mins by Fluo-4 AM-based scanning fluorometery. The assay is classed as functional, cell-based. Summed up:
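CHO-Gα16 cells stably expressing human QRFPR, seeded at 40,000 cells/well 24 h ahead. Loaded 1 h with 2 µM Fluo-4 AM plus 0.01% pluronic acid, washed, then 30 min in HBSS with 2.5 mM probenecid and 5 mM HEPES. Compounds added at final 10^-11 to 10^-5 M; fluorescence recorded 3 min on a scanning fluorometer. EC50 from sigmoidal variable-slope fits, ≥3 experiments in triplicate.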
A general note: Calcium flux is commonly read through the fluorescence of an indicator in the cells.

The target of assay [2] is T1, Pyroglutamylated RF-amide peptide receptor. Kind of assay: Antagonist activity at human QRFPR expressed in CHO cells co-expressing Galpha16 assessed as inhibition of 26RFa-induced Ca2+ mobilization preincubated for 15 mins followed by agonist addition measured after 3 mins by Fluo-4 AM-based scanning fluorometery. The format is functional, cell-based. Summed up:
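CHO-Gα16-hQRFPR cells loaded 1 h with 2 µM Fluo-4 AM, then incubated 15 min with graded compound. A 10^-7 M final 26RFa pulse was given during recording. Background subtracted, baseline normalized to 100%, peak fluorescence taken per concentration. IC50 from sigmoidal variable-slope fits, ≥3 experiments in triplicate. Maximal effect at 10^-4 M expressed as % inhibition of the 26RFa (10^-7 M) response.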

The term EC50 denotes the concentration needed to bring the measured effect to its halfway point. A word on the IC50: it is the point on the concentration scale where inhibition reaches its midpoint. In the case of `C/N=C(\NC)NCC[C@H](NC(=O)[C@H](Cc1ccccc1)NC(=O)[C@H](CO)NC(=O)[C@H](Cc1ccccc1)NC(=O)CNC(=O)CN)C(=O)N[C@@H](Cc1ccccc1)C(N)=O` (H-GGFSF[X13]F-NH2), in assay [1], the EC50 is > 100 µM. Further, the IC50 in assay [2] was > 100 µM. Take `CCN(CC)C(=N)NCCCC[C@H](NC(=O)[C@H](Cc1ccccc1)NC(=O)[C@H](CO)NC(=O)[C@H](Cc1ccccc1)NC(=O)CNC(=O)CN)C(=O)N[C@@H](Cc1ccccc1)C(N)=O` (H-GGFSF[X14]F-NH2): the EC50 in assay [1] is > 100 µM. The IC50 in assay [2] was > 100 µM. As to `CCNC(=N)NCC[C@H](NC(=O)[C@H](Cc1ccccc1)NC(=O)[C@H](CO)NC(=O)[C@H](Cc1ccccc1)NC(=O)CNC(=O)CN)C(=O)N[C@@H](Cc1ccccc1)C(N)=O` (H-GGFSF[X15]F-NH2), in assay [1], the half-maximal effective concentration (EC50) was > 100 µM. For the same compound, in assay [2], the half-inhibitory concentration (IC50) was > 100 µM. Regarding `CC(C)CNC(=N)NCCC[C@H](NC(=O)[C@H](Cc1ccccc1)NC(=O)[C@H](CO)NC(=O)[C@H](Cc1ccccc1)NC(=O)CNC(=O)CN)C(=O)N[C@@H](Cc1ccccc1)C(N)=O` (H-GGFSF[X16]F-NH2), the EC50 in assay [1] was determined as 1.5 µM. On to `CC(C)CNC(=N)NCC[C@H](NC(=O)[C@H](Cc1ccccc1)NC(=O)[C@H](CO)NC(=O)[C@H](Cc1ccccc1)NC(=O)CNC(=O)CN)C(=O)N[C@@H](Cc1ccccc1)C(N)=O` (H-GGFSF[X17]F-NH2), for which the 50% effective concentration (EC50) in assay [1] is > 100 µM. Also, the IC50 in assay [2] was > 100 µM.

On to `C/N=C(/NCC[C@H](NC(=O)[C@H](Cc1ccccc1)NC(=O)[C@H](CO)NC(=O)[C@H](Cc1ccccc1)NC(=O)CNC(=O)CN)C(=O)N[C@@H](Cc1ccccc1)C(N)=O)N(C)C` (H-GGFSF[X18]F-NH2), for which the 50% effective concentration (EC50) in assay [1] was > 100 µM. In addition, in assay [2], the 50% inhibitory concentration (IC50) was > 100 µM.

Regarding `C/N=C(\NC)NCCCC[C@H](NC(=O)[C@H](Cc1ccccc1)NC(=O)[C@H](CO)NC(=O)[C@H](Cc1ccccc1)NC(=O)CNC(=O)CN)C(=O)N[C@@H](Cc1ccccc1)C(N)=O` (H-GGFSF[X19]F-NH2), in assay [1], the half-maximal effective concentration (EC50) was > 100 µM. For the same compound, in assay [2], the half-maximal inhibitory concentration (IC50) was > 100 µM. As for `CCNC(=N)NCCCC[C@H](NC(=O)[C@H](Cc1ccccc1)NC(=O)[C@H](CO)NC(=O)[C@H](Cc1ccccc1)NC(=O)CNC(=O)CN)C(=O)N[C@@H](Cc1ccccc1)C(N)=O` (H-GGFSF[X20]F-NH2), the EC50 in assay [1] was > 100 µM. Further, the 50% inhibitory concentration (IC50) in assay [2] was > 100 µM. Regarding `CCN(C)C(=N)NCCC[C@H](NC(=O)[C@H](Cc1ccccc1)NC(=O)[C@H](CO)NC(=O)[C@H](Cc1ccccc1)NC(=O)CNC(=O)CN)C(=O)N[C@@H](Cc1ccccc1)C(N)=O` (H-GGFSF[X21]F-NH2), the EC50 in assay [1] was > 100 µM. In addition, the IC50 in assay [2] was > 100 µM. Regarding `CCCNC(=N)NCC[C@H](NC(=O)[C@H](Cc1ccccc1)NC(=O)[C@H](CO)NC(=O)[C@H](Cc1ccccc1)NC(=O)CNC(=O)CN)C(=O)N[C@@H](Cc1ccccc1)C(N)=O` (H-GGFSF[X22]F-NH2), the EC50 in assay [1] was > 100 µM. Also, the IC50 in assay [2] is > 100 µM.

On to `CN(C)C(=N)NCC[C@H](NC(=O)[C@H](Cc1ccccc1)NC(=O)[C@H](CO)NC(=O)[C@H](Cc1ccccc1)NC(=O)CNC(=O)CN)C(=O)N[C@@H](Cc1ccccc1)C(N)=O` (H-GGFSF[X23]F-NH2), for which the half-maximal effective concentration (EC50) in assay [1] is > 100 µM. Also, the IC50 in assay [2] was > 100 µM. Take `N=C(NCCCC[C@H](NC(=O)[C@H](Cc1ccccc1)NC(=O)[C@H](CO)NC(=O)[C@H](Cc1ccccc1)NC(=O)CNC(=O)CN)C(=O)N[C@@H](Cc1ccccc1)C(N)=O)N1CCC1` (H-GGFSF[X24]F-NH2): the EC50 in assay [1] is > 100 µM. Further, the IC50 in assay [2] was > 100 µM. As for `N=C(N)NCCCC[C@H](NC(=O)[C@H](Cc1ccccc1)NC(=O)[C@H](CO)NC(=O)[C@H](Cc1ccccc1)NC(=O)CNC(=O)CN)C(=O)N[C@@H](Cc1ccccc1)C(N)=O` (H-GGFSF[hArg]F-NH2), in assay [1], the EC50 was found to be 1.91 µM. With `CNC(=N)NCCC[C@H](NC(=O)[C@H](Cc1ccccc1)NC(=O)[C@H](CO)NC(=O)[C@H](Cc1ccccc1)NC(=O)CNC(=O)CNC(=O)[C@H](CCCCN)NC(=O)[C@H](CCCCN)NC(=O)[C@H](CCCNC(=N)N)NC(=O)[C@H](CO)NC(=O)[C@H](Cc1ccc(O)cc1)NC(=O)CNC(=O)[C@H](CC(N)=O)NC(=O)[C@H](CC(C)C)NC(=O)[C@H](CCC(=O)O)NC(=O)[C@H](CCC(=O)O)NC(=O)[C@H](C)NC(=O)[C@H](CC(C)C)NC(=O)[C@H](CC(N)=O)NC(=O)CNC(=O)[C@H](CC(C)C)NC(=O)[C@@H]1CCCN1C(=O)CNC(=O)[C@H](CO)NC(=O)[C@@H](N)[C@@H](C)O)C(=O)N[C@@H](Cc1ccccc1)C(N)=O` (H-TSGPLGNLAEELNGYSRKKGGFSF[Arg(Me)]F-NH2), in assay [1], the EC50 is 0.0069 µM.

H-GGFSFRF-NH2: in assay [1], the EC50 is 1.64 µM.
